# Rows were chosen to be rich in hits. Some 4.5% of all compounds tested hit in one or more screens of this group.
# OX1R antag-1 = human HCRTR1 antagonism. O43613. CHO/OX1R cells, Fluo-8 calcium fluorescence, orexin A. inhibition, % at 5 µM. actives 0.43% (n = 330,000). AID 434989;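 active = inhibition above its plate's threshold, mean inhibition of all tested compounds on the plate plus 3 SD, cut at about 37% in these data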;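 also: 0% = orexin A challenge wells and 100% = SB-334867-A antagonist wells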
# TAAR1 ag = human TAAR1 agonism. Q96RJ0. activation, % at 3 µM. actives 0.99% (n = 360,000). CHO RD-HGA16 TAAR1, Fluo-8 calcium fluorescence; vehicle wells 0%, saturating PEA agonist 100%;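 active = activation above the mean activation of all test compounds in the run plus 3 SD, cut at about 38% in these data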
# Target sequence (Q96RJ0 whole entry, looked up): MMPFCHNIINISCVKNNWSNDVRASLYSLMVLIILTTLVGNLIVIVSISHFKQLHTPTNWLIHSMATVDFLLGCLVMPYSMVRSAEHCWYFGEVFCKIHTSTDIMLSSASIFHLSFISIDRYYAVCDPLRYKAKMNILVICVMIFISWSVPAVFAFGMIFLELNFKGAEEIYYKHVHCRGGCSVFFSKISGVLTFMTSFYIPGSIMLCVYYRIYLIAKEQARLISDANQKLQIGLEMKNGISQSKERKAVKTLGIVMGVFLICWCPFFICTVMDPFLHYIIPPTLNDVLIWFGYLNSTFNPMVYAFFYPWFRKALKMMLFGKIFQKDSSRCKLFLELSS
#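 Assay system: CHO-derived RD-HGA16 cells with stable Gα16 and human TAAR1; timing: 17-24 h seeding, 75 min 37 °C dye, 30 min RT; read-out: % activation from peak over basal fluorescence ratio, DMSO-to-PEA scaled; measured by: kinetic Fluo-8 calcium fluorescence; benchmarks: low control DMSO, high control PEA (EC100); doses: 3 µM single concentration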
# TAAR1 antag = antagonists of human TAAR1 | Q96RJ0 | CHO RD-HGA16 TAAR1, Fluo-8 calcium fluorescence, antagonist | inhibition, % at 3 µM | actives 1.5% (n = 360,000) | AID 624466;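 active = inhibition above a per-plate cutoff, the mean inhibition of test compounds on that plate plus 3 SD, cut at about 49% in these data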;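 also: 0% = DMSO plus EC80 beta-PEA response and 100% = DMSO alone without agonist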
#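 Assay system: RD-HGA16 CHO cells with stable hTAAR1 and Gα16 / Reagent: EC80 β-phenethylamine stimulus / Doses: 3 µM, single point / Timing: dye loading 75 min at 37 °C, then 30 min room temperature / Measured by: Fluo-8 intracellular calcium dye fluorescence, real-time kinetic reads / Controls: vehicle wells and EC80 agonist wells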
# GPR7 antagonist = human neuropeptides B/W receptor 1 antagonism; AID 1861; inhibition, % at 4.4 µM; actives 1.1% (n = 290,000); GPR7-expressing cells, fluorescence antagonist assay; P48145; in the data active = inhibition above about 16%, passing the limit was not always enough;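 also: cells stimulated with the agonist NPW; 0% = agonist with vehicle and 100% = vehicle without agonist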
# Target sequence (P48145 whole entry, looked up): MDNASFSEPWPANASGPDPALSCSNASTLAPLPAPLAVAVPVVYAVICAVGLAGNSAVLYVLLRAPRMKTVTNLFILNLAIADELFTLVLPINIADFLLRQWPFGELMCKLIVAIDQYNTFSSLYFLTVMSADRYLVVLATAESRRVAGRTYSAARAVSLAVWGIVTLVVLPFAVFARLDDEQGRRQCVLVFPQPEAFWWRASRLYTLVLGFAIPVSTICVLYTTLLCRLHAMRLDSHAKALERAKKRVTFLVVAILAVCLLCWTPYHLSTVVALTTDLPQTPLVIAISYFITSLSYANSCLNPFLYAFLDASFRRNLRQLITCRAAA
# OX1R antag-2 = antagonists of human orexin 1 receptor (OX1R) | O43613 | OX1R-expressing cells, FRET antagonist read-out | inhibition, % at 6.6 µM | actives 1.8% (n = 330,000); in the data active = inhibition mostly above about 38%, no sharp cut-off; inactive = mostly below about 40%;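 also: 0% = agonist challenge alone and 100% = reference antagonist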
# CHO parental Ca = counter-screen for OX1R antagonists: effect in parental CHO cells | inhibition, % at 5.6 µM | parental CHO-K1, ATP-induced calcium, Fluo-8 fluorescence | actives 0.63% (n = 330,000) | AID 463079;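 active = inhibition above that plate's mean sample inhibition plus 3 SD, cut at about 26% in these data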;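 also: 0% = ATP-challenged DMSO wells and 100% = DMSO wells without ATP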
#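 test system = CHO parental line | reagent = ATP stimulus | measured by = intracellular calcium via Fluo-8 no-wash fluorescent dye | control set = ATP and no-ATP DMSO wells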
# TAAR1 ag confirm = confirmation of human TAAR1 agonists; CHO RD-HGA16 TAAR1, Fluo-8 calcium fluorescence; scaled: DMSO 0%, maximal phenethylamine 100%; shares compounds with TAAR1 ag; AID 651783; activation, % at 3 µM; actives 82% (n = 2,400);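 active = activation above a cutoff set at the run's mean compound activation plus 3 SD, cut at about 39% in these data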
# Ga16 ag counter = nonselective agonist in parental cells, TAAR1 agonist counter-screen; shares compounds with TAAR1 ag; CHO-Ga16 parental, Fluo-8 calcium fluorescence; normalized to maximal ATP response, DMSO zero; activation, % at 3 µM; actives 50% (n = 2,400);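 active = activation above the run cutoff, the mean activation over all tested wells plus 3 SD, cut at about 12% in these data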;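 also: 0% = DMSO wells and 100% = maximal ATP response on the peak over basal ratio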
# TAAR1 desens = counter-screen for human TAAR1 agonists: agonists that desensitize TAAR1. CHO RD-HGA16 hTAAR1, Fluo-8 calcium, beta-PEA response inhibition. inhibition, % at 3 µM. shares compounds with TAAR1 ag. actives 46% (n = 2,400);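 active = inhibition above the run cutoff, the mean inhibition of all test compounds plus 3 SD, cut at about 49% in these data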;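 also: beta-PEA stimulus applied at its EC80; loss of beta-PEA calcium signal after compound pretreatment read as receptor desensitization; 0% = DMSO with beta-PEA at EC80 and 100% = DMSO alone without agonist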
# Ga16 antag count = nonselective Ga16 antagonist in TAAR1 agonist counter-screen; shares compounds with TAAR1 ag; CHO-Ga16 ATP-induced calcium, Fluo-8 fluorescence; inhibition, % at 3 µM; actives 39% (n = 2,400); AID 651952;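 active = inhibition above the plate's mean compound inhibition plus 3 SD, computed per plate, cut at about 22% in these data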;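 also: 0% = EC80 ATP with DMSO and 100% = DMSO wells without ATP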
# Starred values were filed as active, the others as inactive; / = not tested or not shown; ! = not active in a repeat.
SMILES,OX1R antag-1,TAAR1 ag,TAAR1 antag,GPR7 antagonist,OX1R antag-2,CHO parental Ca,TAAR1 ag confirm,Ga16 ag counter,TAAR1 desens,Ga16 antag count
CCCC[C@@H]1CNCCN1CCc1cccc(F)c1,-30.5,61.9*,2.4,/,35.7,-5.2,75.1*,9.1,45.6,9.6
Cc1nn(CC(=O)N2CCc3ccccc3C2)c(C)c1[N+](=O)[O-],-9.4,57.9*,-13.2,6.7,48.8,4.0,68.6*,0.9,22.9,2.8
COC(=O)c1cc(NC(=O)CN2C(=O)CSC2=O)ccc1Cl,-0.8,70.3*,6.3,-2.7,10.8,-7.6,5.5,1.0,-7.5,2.3
CCCCNc1nc(-c2ccccc2)nc(-n2ccnc2)n1,-23.1,1.4,11.2,-6.6,32.0,-13.8,/,/,/,/
CCOC(=O)N1CCN(C(=O)C[C@H]2C[C@@]3(C(=O)OC)C(=C[C@H](COCc4ccccc4)O[C@@H]3C)N(Cc3ccc4c(c3)OCO4)C2=O)CC1,/,-2.5,-10.2,/,/,/,/,/,/,/
COc1ccc(OCC(=O)N(Cc2ccc(C)o2)C2CCS(=O)(=O)C2)cc1 (stereo not drawn),-14.3,1.4,-18.6,1.2,9.1,-8.2,/,/,/,/
O=c1oc(C2(O)CCCCC2)cc2ccc(-c3ccc4[nH]ccc4c3)cc12,-14.5,22.3,-4.3,/,7.7,5.5,/,/,/,/
Cc1oc(=O)c(NC(=O)c2cccc(Cl)c2)cc1C(=O)c1ccccc1,-14.4,54.7*,27.6,-11.7,10.8,-15.0,11.2,10.3,37.4,30.8*
COc1ccc(NC(=O)C2CC(=O)NC(Nc3cccc(C)c3)=N2)cc1 (stereo not drawn),-5.2,51.0*,8.2,-5.0,23.6,-5.5,53.7*,3.0,14.1,8.1
CC(OC(=O)CCNS(=O)(=O)c1ccccc1)C(=O)Nc1ccc(S(=O)(=O)N2CCCCC2)cc1 (stereo not drawn),/,8.7,16.2,/,/,/,/,/,/,/
COc1ccc(N(CC(=O)N2CCc3ccccc3C2)S(C)(=O)=O)cc1OC,-12.1,50.6*,-8.4,-4.4,12.9,-2.3,28.2,3.0,3.9,9.2
COC(=O)Cc1nnn2c1[C@@H](C)[C@@H](c1ccccc1Br)O[C@@H](C)C2,/,8.6,-4.3,/,/,/,/,/,/,/
COc1ccc(C(=O)NNC(=S)NC(=O)c2cc(-c3ccccc3)nc3ccccc23)cc1,-2.5,128.0*,87.9*,-13.2,26.0,-10.3,122.3*,93.7*,94.6*,73.1*
CCc1ccccc1NC(=O)C1CCCN(c2nccc(C)n2)C1 (stereo not drawn),-26.5,-2.0,-11.1,-13.6,9.3,-24.0,/,/,/,/
COc1ccc(-n2nc3c(N4CCC(C(=O)NCC(C)c5ccccc5)CC4)nnc(C)c3c2C)cc1 (stereo not drawn),-39.9,59.3*,3.5,7.7,13.4,-19.0,56.4*,1.1,25.6,-0.5
Cc1cc2c(cc1C)C(=O)C(Br)=C(N)C2=O,/,1.4,-31.7,/,/,/,/,/,/,/
O=C(NNCc1ccc(O)cc1)c1ccccc1Cl,-0.5,1.4,-2.9,-4.7,8.6,-6.6,/,/,/,/
NC(Cc1ccc(F)cc1)c1csc(Nc2nccc(C(F)(F)F)n2)n1 (stereo not drawn),/,72.5*,26.6,/,/,/,86.4*,54.1*,55.9*,54.9*
O=C(c1ccc(CN2CCc3ccccc3C2)cc1)N1CCc2ccccc2C1,-17.6,67.5*,-10.7,-5.8,15.8,-14.1,64.0*,2.4,18.0,11.9
Cn1c(SCC2CCCO2)nnc1-c1ccncc1 (stereo not drawn),-6.3,3.8,-14.0,-13.7,-7.6,-9.2,/,/,/,/
O=C(O)/C=C/C(=O)NCCCc1ccccc1,-0.6,73.5*,33.6,-4.4,20.2,2.5,103.5*,2.1,78.1*,-2.5
O=C1c2cccc3c(O)ccc(c23)C(=O)N1c1ccc(Cl)cc1,84.6*,235.0*,59.1*,27.1,19.1,68.9*,129.1*,120.8*,75.2*,70.2*
CN1C(=S)N(c2cccnc2)C(=O)/C1=C\c1ccc(N(C)C)cc1,/,73.8*,33.0,8.4,/,/,29.3,38.6*,41.6,49.6*
O=C(c1ccc2c(c1)OCCO2)C1CCN(C(=O)Nc2ccccc2F)CC1,-30.4,0.0,3.2,2.2,20.6,-16.6,/,/,/,/
COc1ccc(NC(=S)N2CCCC(c3nc4ccc(C)cc4[nH]3)C2)c(OC)c1 (stereo not drawn),-37.9,98.5*,-4.3,14.4,12.5,-18.6,-0.2,0.6,-3.8,1.9
SMILES,OX1R antag-1,TAAR1 ag,TAAR1 antag,GPR7 antagonist,OX1R antag-2,CHO parental Ca,TAAR1 ag confirm,Ga16 ag counter,TAAR1 desens,Ga16 antag count
Cc1cc(C)c2c(=O)n(CC(=O)Nc3cccc(Cl)c3C)sc2n1,2.8,102.8*,85.5*,20.5,8.0,5.6,96.5*,72.3*,88.7*,74.9*
O=C(Nc1cc(Sc2ccccn2)cc([N+](=O)[O-])c1)c1cccc(Cl)c1,-0.9,4.5,18.6,4.8,37.3,-5.0,/,/,/,/
O=C1/C(=C/c2ccc(N3CCCC3)cc2)NC(=S)N1C1CC1,106.0*,177.5*,99.1*,2.9,17.0,57.7*,58.4*,61.1*,70.8*,70.5*
CCOC(=O)c1c(C)[nH]c(C)c1C(=O)COC(=O)CCc1ccccc1,-10.2,0.8,-12.8,/,6.9,-9.8,/,/,/,/
Cc1ccc(N(CCC#N)C(=O)COC(=O)C2=COCCO2)cc1,2.0,3.1,-11.3,/,14.1,5.0,/,/,/,/
O=Cc1[nH]c2ccccc2c1N(C(=O)CCl)c1ccc([N+](=O)[O-])cc1,33.6,55.9*,51.9*,0.4,14.0,14.3,69.9*,44.5*,72.7*,53.0*
O=C(NC(c1ccccc1)c1ccsc1)C1CCN(Cc2ccccc2)CC1 (stereo not drawn),/,9.6,13.4,/,/,/,/,/,/,/
CC1(c2ccc(OC(F)F)cc2)NC(=O)N(/N=C/c2c(O)ccc3ccccc23)C1=O (stereo not drawn),0.9,63.8*,53.5*,-7.0,14.2,6.2,68.1*,47.7*,72.6*,59.2*
CC(C)=CCc1cc([C@@H]2COc3c(ccc4c3C=CC(C)(C)O4)C2)c(O)cc1O,-7.5,0.5,-24.7,/,2.9,-9.2,/,/,/,/
NCc1c(O)ccc2ccccc12,-9.1,/,/,-4.0,3.8,-8.7,/,1.8,/,7.5
